Laboratory results taken from ChEMBL document CHEMBL1671691 (Antimicrob Agents Chemother, 2010).

Test system: Influenza A virus
Assay: Antiviral activity against adamantane-, oseltamivir-, zanamivir-susceptible Influenza A virus (A/Georgia/17/2006(H1N1)) infected in MDCK cells assessed as inhibition of viral replication after 3 days by microscopic analysis using crystal violet stain
Format: functional, organism-based
Settings: 72 h
In short: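 Confluent MDCK-ATCC monolayers infected with virus diluted to give 15–45 plaques/well. Adsorption 1 h at 37°C without drug, then washed. Overlaid with 0.8% agarose in MEM containing drug plus TPCK-trypsin: 3 μg/ml for seasonal viruses, 2 μg/ml for 2009 A(H1N1). Incubated 3 days at 37°C, 5% CO2. Ethanol-fixed, crystal violet-stained, plaques counted. EC50 by curve fit; duplicates on three occasions, mean ± SD.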

## NC(=O)c1ncn([C@@H]2O[C@H](CO)[C@@H](O)[C@H]2O)n1 [RIBAVIRIN]
  EC50: 4.92 µM
